A selection: hits, their analogues and other compounds. The true share with any hit is near 0.79%.
mIAP inh: blocks mouse intestinal alkaline phosphatase; purified mouse IAP, CDP-Star luminescence, 30 min; inhibition, % at 10 µM; 330,000 compounds, 0.2% hits; AID 2806;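 active means inhibition of at least 40% at 10 µM in the primary screen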
hIAP activ: increases human intestinal alkaline phosphatase activity; P09923; purified human IAP, CDP-Star luminescence, 30 min; hits give high values; 1 = vehicle-only enzyme, 0 = enzyme-free background; activation factor at 10 µM; 330,000 compounds, 0.16% hits;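 active means activation factor of the enzyme at least 2-fold when tested at 20 µM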
Target sequence (P09923 whole entry, looked up): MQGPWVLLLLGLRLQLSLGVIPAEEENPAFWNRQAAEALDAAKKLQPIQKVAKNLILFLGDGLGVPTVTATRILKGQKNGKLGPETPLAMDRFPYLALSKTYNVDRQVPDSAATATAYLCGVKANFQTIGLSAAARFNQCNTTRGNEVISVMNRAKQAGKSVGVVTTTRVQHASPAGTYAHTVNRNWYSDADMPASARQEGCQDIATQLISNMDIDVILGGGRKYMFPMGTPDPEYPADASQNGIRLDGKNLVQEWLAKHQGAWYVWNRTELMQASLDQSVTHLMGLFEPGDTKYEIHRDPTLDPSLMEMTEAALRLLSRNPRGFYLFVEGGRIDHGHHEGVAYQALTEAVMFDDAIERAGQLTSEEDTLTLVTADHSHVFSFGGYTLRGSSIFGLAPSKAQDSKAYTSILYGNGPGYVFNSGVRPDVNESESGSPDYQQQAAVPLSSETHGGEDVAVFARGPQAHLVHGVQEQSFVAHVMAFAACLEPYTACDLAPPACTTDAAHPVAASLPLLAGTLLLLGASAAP
hIAP inh: human IAP inhibition; 330,000 compounds, 0.12% hits; purified IAP, CDP-Star luminescence, 30 min; inhibition, % at 10 µM; P09923;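 active means inhibition reaching a set limit with compound at 10 µM in the primary screen, cut at about 35% in these data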
bIAP inhibitor: intestinal alkaline phosphatase (bovine) inhibition. purified bovine IAP, CDP-star luminescence, 30 min. inhibition, % at 20 µM. 190,000 tested, under 10 active. AID 1019;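 active means over 50% inhibition of intestinal alkaline phosphatase at 20 µM in the single-dose screen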
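Assay system: bovine IAP enzyme; medium: DEA buffer 100 mM, pH 9.8, with MgCl2 1.0 mM, ZnCl2 0.02 mM; doses: 20 µM single dose; incubation: enzyme reaction for 30 min at room temperature; detection: CDP-star luminescence signal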
mIAP act: mouse IAP activation; activation factor at 10 µM; AID 2805; muIAP, CDP-Star luminescence, 30 min; hits give high values; 1 = vehicle-only enzyme signal, 0 = enzyme-free wells; 330,000 compounds, 0.24% hits;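 active means activation factor of at least 2 at 20 µM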
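System: mouse IAP enzyme. Reagent: CDP-Star chemiluminescent phosphatase substrate. Benchmarks: DMSO wells, no-enzyme wells. Times: 30 min enzyme-substrate-compound incubation at room temperature. Detection: luminescence from enzymatic CDP-Star hydrolysis. Doses: test compounds delivered from DMSO solution.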
bIAP activator: increases bovine intestinal alkaline phosphatase activity; purified bovine IAP, CDP-star luminescence, 30 min; hits give high values; fold of DMSO-control signal, blank-subtracted; activation factor at 20 µM; 200,000 compounds, 0.17% hits;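 active means activation factor of 2 or more at 20 µM, a signal rise over negative controls twice the positive control's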
Large screens that a line does not name were inactive.

COc1cc(NC(=O)CN(c2cc(C)cc(C)c2)S(=O)(=O)c2c(C)noc2C)cc(OC)c1	mIAP act 2.98
COc1ccc(OCC(=O)Nc2ccc(NC(=O)c3ccccc3Cl)c(OC)c2)cc1	none (no result: bIAP inhibitor, bIAP activator)
O=C(NNc1c2ccccc2nc2ccccc12)c1ccccc1O	none
S=C(NCc1ccc2[nH]c3c(c2c1)CCCC3)Nc1ccccc1	mIAP act 2.2
CC(C)(C)NC(=O)C(c1ccc(F)cc1)N(Cc1ccccc1Cl)C(=O)c1ccn[nH]1 (stereo unspecified)	bIAP activator 2.1
CCCCSCCCNC(=O)Nc1ccc(CC)cc1	mIAP act 2.5
CCC(=O)NNc1ncnc2c1cnn2-c1cccc(C)c1	none
CC(=O)Nc1ccc(C2=NN(c3ccccc3)C(c3ccccc3)C2)cc1 (stereo unspecified)	mIAP act 2.3 (no result: bIAP inhibitor, bIAP activator)
C=CCc1c(O)c(CC)cc2c(C)cc(=O)oc12	none (no result: bIAP inhibitor, bIAP activator)
CC1=C(C#N)C(=O)N(C2CCS(=O)(=O)C2)C(=O)/C1=C\c1ccco1 (stereo unspecified)	mIAP inh 47 (no result: bIAP inhibitor, bIAP activator)
Cc1cc(C)cc(NC(=S)NCc2ccc3[nH]c4c(c3c2)CCCC4)c1	mIAP act 2.8
O=C(Nc1ccccc1)Nc1cccc(C(F)(F)F)c1	mIAP act 2.9
CCN(CC)CCNC(=O)c1cc2cc(Br)ccc2s1	none
CC(C)c1ccc(C(C)NC(=S)NC2CCCCC2)cc1 (stereo unspecified)	mIAP act 2.2 (no result: bIAP inhibitor, bIAP activator)
Cc1nn(C)c(C)c1NC(=O)Nc1ccc(Cl)c(Cl)c1	mIAP act 2.1
COc1ccc(OCCOC(=O)CNS(=O)(=O)c2ccc(SC)c([N+](=O)[O-])c2)cc1	none (no result: bIAP inhibitor, bIAP activator)
Cc1noc(C)c1S(=O)(=O)N(C)C[C@H]1Oc2ccc(NC(=O)NC3CCCCC3)cc2C(=O)N([C@H](C)CO)C[C@@H]1C	mIAP act 2.6 (no result: bIAP inhibitor, bIAP activator)
CCOC(=O)C1(CC2CCCCO2)CCN(C(=O)Nc2cccc(SC)c2)CC1 (stereo unspecified)	mIAP act 2.4
COc1cccc(CNC(=O)c2nnn(CC(=O)Nc3cccc(C)c3)c2N)c1	none (no result: bIAP inhibitor, bIAP activator)
COC(=O)N/N=C(C)\C=C\c1ccco1	bIAP activator 6.4
COc1ccc(NC(=O)N(C)C[C@H]2Oc3ccc(NC(=O)Nc4ccc(C(F)(F)F)cc4)cc3C(=O)N([C@H](C)CO)C[C@@H]2C)cc1	mIAP act 2.1 (no result: bIAP inhibitor, bIAP activator)
S=C(Nc1cc(Cl)cc(Cl)c1)NC1CCN(Cc2ccccc2)CC1	mIAP act 3.2 (no result: bIAP inhibitor, bIAP activator)
CCc1ccccc1NC(=O)NC1CC2CCC(C1)N2Cc1cccs1 (stereo unspecified)	none
CCOCCCN(C(=O)c1snc(C(N)=O)c1N)C(C(=O)NC1CCCC1)c1ccc(F)cc1 (stereo unspecified)	none (no result: bIAP inhibitor, bIAP activator)
Cc1ccc(NC(=O)CCNS(=O)(=O)c2ccc3[nH]c(=O)oc3c2)cc1C	none (no result: bIAP inhibitor, bIAP activator)
COc1ccc(NC(=O)Nc2ccc3c(c2)C(=O)N([C@H](C)CO)C[C@H](C)[C@@H](CN(C)C(=O)NC2CCCCC2)O3)cc1	mIAP act 2.4 (no result: bIAP inhibitor, bIAP activator)
O=C(Nc1ccccc1)Nc1ccc(-n2ccc(C(F)(F)F)n2)cc1	mIAP act 2.42 (no result: bIAP inhibitor, bIAP activator)
CCOc1ccc(NC(=O)CC(c2ccccc2)c2ccc(F)cc2)cc1 (stereo unspecified)	mIAP act 2.17
COC(=O)c1ccc(NC(=O)Nc2ccc(F)cc2F)cc1	none
COc1ccc(N=C2NC(=O)/C(=C\C=C\c3ccco3)S2)cc1	none
O=C(Nc1cccc2ccccc12)c1cn(-c2ccccc2)nc1-c1cccs1	mIAP act 2.2
CCc1ccc(C(C)NC(=S)NC2CCCCC2)cc1 (stereo unspecified)	none (no result: bIAP inhibitor, bIAP activator)
S=C(NCc1ccccc1)NCc1cccc(CNC(=S)NCc2ccccc2)c1	mIAP act 2.4
CN(C)S(=O)(=O)c1cc(NC(=O)COC(=O)CC2Sc3ccccc3NC2=O)ccc1Cl (stereo unspecified)	none (no result: bIAP inhibitor, bIAP activator)
CCOc1ccccc1NC(=O)c1cccc(NC(=O)CC(c2ccccc2)c2ccccc2)c1	mIAP act 2.02
Cc1ccc(NC(=S)NCc2ccc(F)cc2)cc1	none (no result: bIAP inhibitor, bIAP activator)
Cc1ccc(NC2=NC(C(=O)Nc3ccc(C)c(C)c3)CC(=O)N2)cc1 (stereo unspecified)	bIAP activator 2
CCCCN(C(=O)CSc1n[nH]c(-c2ccc(C)cc2)n1)c1c(N)n(CCCC)c(=O)[nH]c1=O	none (no result: bIAP inhibitor, bIAP activator)
O=C(N/N=C/c1ccc(O)cc1)c1cc(C2CC2)[nH]n1	none (no result: bIAP inhibitor, bIAP activator)
COc1ccc(NC(=O)Nc2ccc3c(c2)C(=O)N([C@H](C)CO)C[C@H](C)[C@@H](CN(C)C(=O)Nc2ccc(C(F)(F)F)cc2)O3)cc1	mIAP act 2.11 (no result: bIAP inhibitor, bIAP activator)
COCCn1nnnc1C(c1cc2cc(C)ccc2[nH]c1=O)N1CCc2ccccc21 (stereo unspecified)	none
COc1ccc(NC(=O)C2CC(=O)N/C(=N/NC(=O)c3ccc(Cl)cc3)S2)cc1 (stereo unspecified)	none (no result: bIAP inhibitor, bIAP activator)
COc1ccc(NC(=S)NNC(=O)CCn2cc([N+](=O)[O-])cn2)cc1	hIAP activ 2.1
O=c1c2ccccc2nc(N/N=C/c2ccc(O)cc2)n1O	none
C[C@@H]1NC(=O)c2cc([N+](=O)[O-])cc(I)c2OCC[C@@H](C(=O)NC(CC(=O)O)C(N)=O)NC(=O)[C@H](CC(N)=O)NC1=O (stereo partly specified)	mIAP inh 45
CC(C)N1C(=S)SC(C)(C)C1NO (stereo unspecified)	bIAP activator 2.1
CC1=C(C)C(=O)C(N2CCOCC2)=CC1=O	none (no result: mIAP inh, hIAP activ, hIAP inh, mIAP act)
COc1ccc(C2CC(c3ccccc3)=NN2c2ccc(C(N)=O)cc2)cc1 (stereo unspecified)	mIAP act 2.8 (no result: bIAP inhibitor, bIAP activator)
Cn1c(CN2CCCCC2)nc2cc(NC(=O)c3ccccc3)ccc21	none
Cn1c(CN2CCCC2)nc2cc(NC(=O)Nc3ccccc3)ccc21	bIAP activator 2.3
Cc1ccc2[nH]c(=O)c(C(c3nnnn3CCc3ccccc3)N3CCOCC3)cc2c1 (stereo unspecified)	mIAP inh 46
COC(=O)CSc1nnc(Cc2ccccc2)n1-c1ccc(C)cc1	none
COc1ccc(/C=C2/C(=O)N(c3ccccc3)N=C2C)cc1OC	none (no result: bIAP inhibitor, bIAP activator)
COc1ccc(OC)c(S(=O)(=O)N2CCC(C(=O)N(C)Cc3ccccc3)CC2)c1	none (no result: bIAP inhibitor, bIAP activator)
Cc1ccc(C)c(NC(=O)CN2C(=O)COc3ccc(S(=O)(=O)N4CCCC4)cc32)c1	none (no result: bIAP inhibitor, bIAP activator)
Nc1ccc2nc(CCCCCCCCc3nc4ccc(N)cc4[nH]3)[nH]c2c1	bIAP activator 2
Cc1ccc(OCCCn2c(CO)nc3ccccc32)cc1	bIAP activator 6.7
CCCCN(C)CCNC(=O)CCn1nc(-c2ccc(C)cc2)ccc1=O	none (no result: bIAP inhibitor, bIAP activator)
O=C(CNC(=O)c1ccccc1F)N/N=C/c1cccnc1	none (no result: bIAP inhibitor, bIAP activator)
Cc1cc(NC(=O)CSCC(=O)N(c2cccc(Cl)c2)C(C(=O)NC2CCCCC2)c2ccc(O)c(O)c2)no1 (stereo unspecified)	none
Cc1cc(-c2csc(NC(=O)c3ccc(C#N)cc3)n2)c(C)n1Cc1ccco1	mIAP inh 41
CN(C)c1ccc(/C=C(/C(=O)c2ccc(Cl)cc2Cl)n2cncn2)cc1	mIAP inh 42
